In ChEMBL document CHEMBL1944636, “Inhibition of hepatitis C virus NS5B polymerase by S-trityl-L-cysteine derivatives” (Eur J Med Chem, 2012):
Active and inactive are the calls of the source. The rule behind the calls is not given here.

Assays:
[1] = Cytotoxicity against hamster BHK cells assessed as cell viability at 100 uM after 42 hrs by luciferase reporter gene assay; assay type: cell-based, Mesocricetus auratus; conditions: read-out: Activity
Outline: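 BHK-NS5B-FRLuc reporter cells (DMEM, 10% FBS, 1 mg/mL G418, 10 μg/mL blasticidin) were plated at 1 × 10⁴/well with 100 μM compound or 1% DMSO for 42 h. Viability was taken as firefly luciferase level versus DMSO controls using Dual-Glo read-out. Three independent experiments in duplicate.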

Hepatitis C virus [2] = assay: Antiviral activity against HCV genotype 1b infected in human HuH7/Rep-Feo1b cells assessed as inhibition of viral replication at 100 uM after 42 hrs by luciferase reporter gene assay; assay type: functional, Hepacivirus hominis; conditions: Huh-7, 42 h
Outline: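 Huh7/Rep-Feo1b replicon cells (DMEM, 10% FCS, 0.5 mg/mL G418, 37 °C, 5% CO2) seeded at 1 × 10⁴/well and exposed to 100 μM compound or DMSO for 42 h, 1.0% DMSO final. Replication was read as firefly luciferase signal relative to DMSO controls. Mean of three independent experiments in duplicate.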

[3] = Cytotoxicity against human HuH7 cells assessed as cell viability at 100 uM after 42 hrs by MTS assay; assay type: cell-based, Huh-7; conditions: read-out: Activity
Outline: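 Viability of Huh7/Rep-Feo1b replicon cells was measured by colorimetric MTS read-out after 42 h with 100 μM compound. Cells were seeded at 1 × 10⁴/well, DMSO was 1.0% final, and culture was at 37 °C, 5% CO2. Values relative to DMSO controls, three independent experiments in duplicate.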

Hepatitis C virus [4] = assay: Inhibition of HCV genotype 1b recombinant N-His-tagged NS5B Cdelta21 polymerase expressed in Escherichia coli DH5alpha using [alpha-32P]UTP at 100 uM after 60 mins by liquid scintillation counting; set-up: species or system Hepatitis C virus subtype 1b; conditions: for inhibition at 100 µM: DH5-alpha, 1 h
Outline: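 Primer-dependent elongation with 100 ng NS5BCΔ21 in 20 mM Tris-HCl pH 7.0, 100 mM NaCl, 100 mM Na-glutamate, 1 mM MnCl₂, 0.25 μM polyrA/U₁₂, 20 μM UTP plus [α-³²P]UTP. Compound at 100 μM, 60 min at 30 °C. TCA/pyrophosphate stop, GF-B filter capture, scintillation counting. Percent of DMSO control, at least two independent measurements in duplicate.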

Hepatitis C virus [5] = assay: Inhibition of HCV genotype 1b recombinant N-His-tagged NS5B Cdelta21 polymerase expressed in Escherichia coli DH5alpha using [alpha-32P]UTP after 60 mins by liquid scintillation counting; set-up: species or system Hepatitis C virus subtype 1b; conditions: DH5-alpha, 1 h
Outline: (§1)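 NS5BCΔ21 (genotype 1b, N-His, from E. coli DH5α, Ni-NTA purified), 100 ng, elongates polyrA/U₁₂ with 20 μM UTP/[α-³²P]UTP and 1 mM MnCl₂ at pH 7.0, 60 min at 30 °C. Counted on filters by scintillation. IC50 from nonlinear fits of 8–12 concentrations in duplicate, two independent experiments.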

Hepatitis C virus [6] = assay: Inhibition of HCV genotype 1b NS5B polymerase expressed in BHK cells at 100 uM after 42 hrs by luciferase reporter gene assay; set-up: species or system Hepatitis C virus subtype 1b
Outline: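 Intracellular NS5B RdRp activity was read in BHK-NS5B-FRLuc reporter cells, 1 × 10⁴/well, treated 42 h with 100 μM compound or 1% DMSO at 37 °C, 5% CO2. Dual-Glo luciferase read-out; inhibition is percent reduction of Renilla-to-firefly luminescence ratio against DMSO controls. Three independent experiments in duplicate.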

[7] = Inhibition of HCV NS5B polymerase; set-up: species or system Hepacivirus hominis; outline: as §1

SMILES	inhibition at 100 µM (Hepatitis C virus [4])	other results
CC(C)(SC(c1ccccc1)(c1ccccc1)c1ccccc1)[C@H](N)C(=O)O	76.7%	viability at 42 h, 100 µM [1]: 100%; inhibition at 100 µM (Hepatitis C virus [2]): 91.2%; viability at 42 h, 100 µM [3]: 74.1%; IC50 (Hepatitis C virus [5]): 24.6 µM; inhibition at 100 µM (Hepatitis C virus [6]): 84.3%
CC(C)C(SC[C@H](N)C(=O)O)(c1ccccc1)c1ccccc1	22.5%	–
CC(C)(C)c1ccc(C(SC[C@H](N)C(=O)O)(c2ccccc2)c2ccccc2)cc1	22.6%	–
N[C@H](CSC(c1ccccc1)(c1ccccc1)c1ccccc1)C(=O)O	17%	–
CCCCCCc1ccc(C(SC[C@H](N)C(=O)O)(c2ccccc2)c2ccccc2)cc1	16.1%	–
CCc1ccc(C(SC[C@H](N)C(=O)O)(c2ccccc2)c2ccccc2)cc1	36.8%	–
N[C@@H](CSC(c1ccccc1)(c1ccccc1)c1ccc(C(F)(F)F)cc1)C(=O)O	43.5%	–
CCC(C)C(SC[C@H](N)C(=O)O)(c1ccccc1)c1ccccc1 (stereo partly drawn)	34%	–
CC(C)(SC(c1ccccc1)(c1ccccc1)c1ccccc1)[C@@H](N)C(=O)O	82.8%	viability at 42 h, 100 µM [1]: 100%; inhibition at 100 µM (Hepatitis C virus [2]): 89.5%; viability at 42 h, 100 µM [3]: 72.6%; IC50 (Hepatitis C virus [5]): 22.3 µM; inhibition at 100 µM (Hepatitis C virus [6]): 85.4%
CCCC(SC[C@H](N)C(=O)O)(c1ccccc1)c1ccccc1	19.1%	–
NCCSC(c1ccccc1)(c1ccccc1)c1ccc(-c2ccccc2)cc1	36%	–
CCCc1ccc(C(SC[C@H](N)C(=O)O)(c2ccccc2)c2ccccc2)cc1	36.9%	–
N[C@@H](CSC(c1ccccc1)(c1ccccc1)c1ccc(Br)cc1)C(=O)O	20.2%	–
CSc1ccc(C(SC[C@H](N)C(=O)O)(c2ccccc2)c2ccccc2)cc1	44.3%	–
CCCCCc1ccc(C(SC[C@H](N)C(=O)O)(c2ccccc2)c2ccccc2)cc1	28.3%	–
N[C@@H](CSC(c1ccccc1)(c1ccccc1)c1ccc2ccccc2c1)C(=O)O	14.7%	–
CCCCc1ccc(C(SC[C@H](N)C(=O)O)(c2ccccc2)c2ccccc2)cc1	60%	IC50 (Hepatitis C virus [5]): 39.7 µM
N[C@@H](CSC1(c2ccc(Cl)cc2)c2ccccc2-c2ccccc21)C(=O)O	–	pIC50 [7]: 4.33
N[C@@H](CSC(c1ccccc1)(c1ccccc1)c1ccc(C(=O)O)cc1)C(=O)O	30.9%	–

SMILES	inhibition at 100 µM (Hepatitis C virus [4])	other results
CN(C)[C@@H](CSC(c1ccccc1)(c1ccccc1)c1ccccc1)C(=O)O	17.2%	–
N[C@@H](CSC(c1ccccc1)(c1ccccc1)c1ccc(Cl)cc1)C(=O)O	28.3%	–
Cc1ccc(C(SCCN)(c2ccccc2)c2ccccc2)cc1	31.7%	–
CCC(CC)C(SC[C@H](N)C(=O)O)(c1ccccc1)c1ccccc1	33.1%	–
NCCSC(c1ccccc1)(c1ccccc1)c1ccc(I)cc1	36.7%	–
N[C@@H](CSC(c1ccccc1)(c1ccccc1)c1ccccc1)C(=O)O [S-TRITYL-L-CYSTEINE]	12.6%	–
Cc1ccc(C(SC[C@H](N)C(=O)O)(c2ccccc2)c2ccccc2)cc1	23.1%	–
CCCOc1ccc(C(SC(C)(C)[C@H](N)C(=O)O)(c2ccccc2)c2ccccc2)cc1	–	inhibition (Hepatitis C virus [4]; Hepatitis C virus subtype 1b): inactive
CC(C)c1ccc(C(SC[C@H](N)C(=O)O)(c2ccccc2)c2ccccc2)cc1	31.2%	–
CSc1ccc(C(SCCN)(c2ccccc2)c2ccccc2)cc1	24%	–
NCCSC(c1ccccc1)(c1ccccc1)c1ccc2ccccc2c1	33.3%	–
CCCc1ccc(C(SCCN)(c2ccccc2)c2ccccc2)cc1	27.4%	–
N[C@@H](CSC(c1ccccc1)(c1ccccc1)c1cccs1)C(=O)O	23.4%	–
N[C@@H](CSC(c1ccccc1)(c1ccccc1)c1ccc(-c2ccccc2)cc1)C(=O)O	22.4%	–
N[C@@H](CSC(c1ccccc1)(c1ccccc1)c1ccc(C2CCCCC2)cc1)C(=O)O	20.5%	–
CCc1ccc(C(SCCN)(c2ccccc2)c2ccccc2)cc1	28.7%	–
CCCCc1ccc(C(SC(C)(C)[C@H](N)C(=O)O)(c2ccccc2)c2ccccc2)cc1	22%	–
CCCOc1ccc(C(SC[C@H](N)C(=O)O)(c2ccccc2)c2ccccc2)cc1	14%	–
